The target of one series is T1, mouse TRPC5 (Mus musculus, UniProt Q9QX29).
T1 sequence (Q9QX29 1-975): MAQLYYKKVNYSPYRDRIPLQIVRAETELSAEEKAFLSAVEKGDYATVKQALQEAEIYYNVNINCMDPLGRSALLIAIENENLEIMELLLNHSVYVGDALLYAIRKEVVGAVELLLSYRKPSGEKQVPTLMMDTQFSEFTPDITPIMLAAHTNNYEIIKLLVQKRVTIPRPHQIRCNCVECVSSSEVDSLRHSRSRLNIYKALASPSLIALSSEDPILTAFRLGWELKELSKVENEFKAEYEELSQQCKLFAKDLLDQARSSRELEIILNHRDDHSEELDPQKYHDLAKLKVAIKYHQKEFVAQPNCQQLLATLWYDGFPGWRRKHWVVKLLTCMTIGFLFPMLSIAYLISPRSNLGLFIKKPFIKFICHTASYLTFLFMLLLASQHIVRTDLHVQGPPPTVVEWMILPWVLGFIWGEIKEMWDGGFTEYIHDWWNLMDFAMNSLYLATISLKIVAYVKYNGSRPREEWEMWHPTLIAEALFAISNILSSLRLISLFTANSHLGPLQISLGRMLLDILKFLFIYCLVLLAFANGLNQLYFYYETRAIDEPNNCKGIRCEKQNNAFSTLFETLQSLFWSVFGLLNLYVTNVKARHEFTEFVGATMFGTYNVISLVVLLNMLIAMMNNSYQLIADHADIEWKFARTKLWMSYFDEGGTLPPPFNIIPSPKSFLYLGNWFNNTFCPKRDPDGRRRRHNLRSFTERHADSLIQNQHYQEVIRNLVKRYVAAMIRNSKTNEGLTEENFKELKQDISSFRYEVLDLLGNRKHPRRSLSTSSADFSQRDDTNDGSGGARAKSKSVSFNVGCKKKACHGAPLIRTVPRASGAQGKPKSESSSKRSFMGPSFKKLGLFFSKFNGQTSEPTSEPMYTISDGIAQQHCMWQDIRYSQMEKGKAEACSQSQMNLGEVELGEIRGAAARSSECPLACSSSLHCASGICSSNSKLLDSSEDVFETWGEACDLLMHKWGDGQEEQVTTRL
As to the kind of experiment: Syncropatch automated patch clamp, inhibition of riluzole-induced TRPC5 currents. The conditions noted are these: TRPC5 IC50, riluzole (30 μM)-induced TRPC5 current; Syncropatch. The class given is cell-based. In short, it runs like this: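 Doxycycline-induced (0.5–1 μg/mL, 3 days) Flp-In T-REx-293 cells stably expressing mouse TRPC5, used in automated patch clamp. 200 ms ramps from −100 to +100 mV every 5–10 s. 30 μM riluzole activates currents and stays present with compound. Only cells with doubly-rectifying currents kept. % inhibition compares 3 ramps after vs before compound, normalized to a reference inhibitor at 3 μM. IC50 from three-parameter fit.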
(Patch clamp records ionic current or voltage across a cell membrane.)

Series [1] is described as follows: Human liver microsome stability. Type of series: in vitro ADME. The conditions noted are these: liver microsomes.
A short description of series [2]: Mouse liver microsome stability. The class given is in vitro ADME. The note with it: liver microsomes. For orientation: Liver microsomes are a subcellular fraction often used to study metabolism.
Series [3] is described as follows: Human plasma protein binding. Type of series: in vitro ADME.
Series [4] can be described thus: Mouse plasma protein binding. The class given is in vitro ADME.
Where [5] appears, read: rat, in vivo, intravenous, 0.25 mg/kg.

Each structure is given as a SMILES string.

In general, IC50 refers to the concentration at which inhibition is half-maximal. High values mean lower potency, low ones higher potency. For orientation: CLint scaled means the capacity of the preparation to metabolise the compound, expressed as a volume cleared per time. Low readings indicate slow turnover, high ones rapid turnover. For orientation: fraction unbound means free concentration divided by total concentration. One may read the Kp as the ratio of the level in a tissue or fluid to that in plasma or blood. As usually defined, the MRT inf is a mean duration of stay, worked out from the concentration-time curve. As usually defined, the Vd is the apparent volume that relates the amount in the body to the concentration in plasma or blood. A low value points to confinement near the circulation. A word on the clearance: it is a measure of how efficiently the substance is removed, as volume per time. Lower therefore signals a low capacity for elimination. Broadly, the half-life is how long it takes for the measured level to halve. Lower therefore signals fast loss. The AUC is the area under the concentration-time curve, a measure of exposure. A high value points to more exposure. Consider `CCCNc1nc2ccccc2n1Cc1ccc(Cl)cc1` [16 f, 1‐(4‐Chlorobenzyl)‐N‐propyl‐1H‐benzo[d]imidazol‐2‐amine], for which the half-maximal inhibitory concentration (IC50) against mouse TRPC5 was determined as 68 ± 106 nM. In addition, in series [1], the CLint scaled amounted to 127 mL/min/kg and the hCLHEP came out at 17.4 mL/min/kg. For the same compound, in series [2], the CLint scaled turned out to be 867 mL/min/kg and the mCLHEP came out at 81.6 mL/min/kg. Also, the fraction unbound in series [3] was determined as 0.014. Moreover, the unbound share (fraction unbound) in series [4] was 0.036. This compound came in with a Brain in the series “In vivo rat cassette PK” (Rat cassette (0.25 mpk), brain level for Kp) of 163. The compound further registered a Plasma in the series “In vivo rat cassette PK” (Rat cassette (0.25 mpk), plasma level for Kp) of 77.5. In “In vivo rat cassette PK” (rat, brain/plasma, intravenous, 0.25 mpk), the partition ratio (Kp) is 2.1. In “In vivo rat cassette PK” (setting [5]), this compound yielded a C0 of 140 ng/mL, a mean residence time (MRT inf) of 37.9 min, a Vd of 2.3 L/kg and a clearance of 57.8 mL/min/kg. The same compound had a half-life in “In vivo rat cassette PK” (setting [5]) of 43.3 min. Moreover, the area under the curve (AUC) in “In vivo rat cassette PK” (rat, plasma, intravenous, 0.25 mg/kg) worked out at 291 ng·h/mL.

These data come from paper PMC9308755 (Chemmedchem, 2022).
